According to ChEMBL document CHEMBL1212759, “Antifungal activity of colistin against mucorales species in vitro and in a murine model of Rhizopus oryzae pulmonary infection” (Antimicrob Agents Chemother, 2010):

System: Rhizopus arrhizus
Assay: Antimicrobial activity against Rhizopus oryzae isolate 4549 after 24 hrs in RMPI 1640 medium by broth microdilution method
Format: functional, organism-based
Outline: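 Colistin was serially diluted from 64 to 0.06 μg/ml in RPMI 1640 with glucamine and without bicarbonate. Fresh spores from 48–72 h YAG plates were added at 0.5 × 10^4 to 4 × 10^4 cells/ml. Plates were incubated 24 h at 37°C. MIC was read visually as the lowest concentration giving 100% growth inhibition.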

- MIC: 32 µg/mL
Sequence: COLISTIN
- MFC: 64 µg/mL
